Test results: ChEMBL document CHEMBL6083209, “Pyridazinone-based derivatives as anticancer agents endowed with anti-microbial activity: molecular design, synthesis, and biological investigation” (RSC Med Chem, 2024)
≈ marks a conversion by molar mass, not a printed value. Blank lines part the entries; values can stand above or below the compound they belong to. Calls of active or inactive are those of the source. The calls are words filed in the database; no cut-off is given here.

What was measured:
[1] = tested on: Staphylococcus aureus; assay: Antimicrobial activity against Staphylococcus aureus; type: functional
[2] = biological target: Vascular endothelial growth factor receptor 2 (Homo sapiens, UniProt P35968); assay: Inhibition of VEGFR2 (unknown origin)
[3] = tested on: MCF7; assay: Antiproliferative activity against human MCF7 cells assessed as growth inhibition at 10 uM incubated for 48 hrs by SRB method; type: functional; conditions: read-out: GI
Summary of the method: (§1)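 NCI-60 one-dose screen at 10 μM. Cells were grown in RPMI 1640 with 5% FBS and 2 mM L-glutamine and plated at 5000–40 000 cells/well for 24 h. Drug exposure was 48 h at 37 °C, 5% CO2. Cells were fixed with TCA, stained with 0.4% SRB and read at 515 nm. Growth is expressed as percent of untreated control and time-zero plates.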

[4] = tested on: K562; assay: Antiproliferative activity against human K562 cells assessed as growth inhibition at 10 uM incubated for 48 hrs by SRB method; type: functional; conditions: K562, read-out: GI; summary of the method: as §1
[5] = tested on: CCRF-CEM; assay: Antiproliferative activity against human CCRF-CEM cells assessed as growth inhibition at 10 uM incubated for 48 hrs by SRB method; type: functional; conditions: read-out: GI; summary of the method: as §1
[6] = tested on: OVCAR-3; assay: Antiproliferative activity against human OVCAR-3 cells assessed as growth inhibition at 10 uM incubated for 48 hrs by SRB method; type: functional; conditions: read-out: GI; summary of the method: as §1
[7] = tested on: Candida albicans; assay: Antimicrobial activity against Candida albicans ATCC 10231 by broth microdilution method
[8] = tested on: KM12; assay: Antiproliferative activity against human KM12 cells assessed as growth inhibition at 10 uM incubated for 48 hrs by SRB method; type: functional; conditions: read-out: GI; summary of the method: as §1
[9] = tested on: SF-295; assay: Antiproliferative activity against human SF-295 cells assessed as growth inhibition at 10 uM incubated for 48 hrs by SRB method; type: functional; conditions: read-out: GI; summary of the method: as §1
[10] = tested on: NCI-H522; assay: Antiproliferative activity against human NCI-H522 cells assessed as growth inhibition at 10 uM incubated for 48 hrs by SRB method; type: functional; conditions: NCI-H522, read-out: GI; summary of the method: as §1
[11] = tested on: RPMI-8226; assay: Antiproliferative activity against human RPMI-8226 cells assessed as growth inhibition at 10 uM incubated for 48 hrs by SRB method; type: functional; conditions: RPMI-8226, read-out: GI; summary of the method: as §1
[12] = tested on: T47D; assay: Antiproliferative activity against human T47D cells assessed as growth inhibition at 10 uM incubated for 48 hrs by SRB method; type: functional; conditions: read-out: GI; summary of the method: as §1
[13] = tested on: Escherichia coli; assay: Antimicrobial activity against Escherichia coli ATCC 25922 by broth microdilution method
[14] = tested on: PC-3; assay: Antiproliferative activity against human PC-3 cells assessed as growth inhibition at 10 uM incubated for 48 hrs by SRB method; type: functional; conditions: PC-3, read-out: GI; summary of the method: as §1
[15] = tested on: Staphylococcus aureus; assay: Antimicrobial activity against Staphylococcus aureus ATCC 29213 by broth microdilution method
[16] = Upregulation of p53 gene expression in human A549 cells assessed as fold increase by qRT-PCR analysis; type: functional
Summary of the method: (§2)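 A549/ATCC cells treated, total RNA DNase-treated and checked by 260/280 ratio (1.8–2.1). Reverse transcription with oligo-dT and MuLV RT: 25 °C 10 min, 42 °C 1 h, 99 °C 5 min. qPCR of 40 cycles (95 °C 15 s, 55 °C 30 s, 72 °C 30 s) followed by melt curve. Relative expression by the 2−ΔΔCT method, mean ± SEM.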

[17] = Upregulation of Bax gene expression in human A549 cells assessed as fold increase by qRT-PCR analysis; type: functional; summary of the method: as §2
[18] = tested on: A549; assay: Downregulation of Bcl-2 gene expression in human A549 cells by qRT-PCR analysis; type: functional, cell-based; summary of the method: as §2

Vascular endothelial growth factor receptor 2, sequence (P35968 whole entry): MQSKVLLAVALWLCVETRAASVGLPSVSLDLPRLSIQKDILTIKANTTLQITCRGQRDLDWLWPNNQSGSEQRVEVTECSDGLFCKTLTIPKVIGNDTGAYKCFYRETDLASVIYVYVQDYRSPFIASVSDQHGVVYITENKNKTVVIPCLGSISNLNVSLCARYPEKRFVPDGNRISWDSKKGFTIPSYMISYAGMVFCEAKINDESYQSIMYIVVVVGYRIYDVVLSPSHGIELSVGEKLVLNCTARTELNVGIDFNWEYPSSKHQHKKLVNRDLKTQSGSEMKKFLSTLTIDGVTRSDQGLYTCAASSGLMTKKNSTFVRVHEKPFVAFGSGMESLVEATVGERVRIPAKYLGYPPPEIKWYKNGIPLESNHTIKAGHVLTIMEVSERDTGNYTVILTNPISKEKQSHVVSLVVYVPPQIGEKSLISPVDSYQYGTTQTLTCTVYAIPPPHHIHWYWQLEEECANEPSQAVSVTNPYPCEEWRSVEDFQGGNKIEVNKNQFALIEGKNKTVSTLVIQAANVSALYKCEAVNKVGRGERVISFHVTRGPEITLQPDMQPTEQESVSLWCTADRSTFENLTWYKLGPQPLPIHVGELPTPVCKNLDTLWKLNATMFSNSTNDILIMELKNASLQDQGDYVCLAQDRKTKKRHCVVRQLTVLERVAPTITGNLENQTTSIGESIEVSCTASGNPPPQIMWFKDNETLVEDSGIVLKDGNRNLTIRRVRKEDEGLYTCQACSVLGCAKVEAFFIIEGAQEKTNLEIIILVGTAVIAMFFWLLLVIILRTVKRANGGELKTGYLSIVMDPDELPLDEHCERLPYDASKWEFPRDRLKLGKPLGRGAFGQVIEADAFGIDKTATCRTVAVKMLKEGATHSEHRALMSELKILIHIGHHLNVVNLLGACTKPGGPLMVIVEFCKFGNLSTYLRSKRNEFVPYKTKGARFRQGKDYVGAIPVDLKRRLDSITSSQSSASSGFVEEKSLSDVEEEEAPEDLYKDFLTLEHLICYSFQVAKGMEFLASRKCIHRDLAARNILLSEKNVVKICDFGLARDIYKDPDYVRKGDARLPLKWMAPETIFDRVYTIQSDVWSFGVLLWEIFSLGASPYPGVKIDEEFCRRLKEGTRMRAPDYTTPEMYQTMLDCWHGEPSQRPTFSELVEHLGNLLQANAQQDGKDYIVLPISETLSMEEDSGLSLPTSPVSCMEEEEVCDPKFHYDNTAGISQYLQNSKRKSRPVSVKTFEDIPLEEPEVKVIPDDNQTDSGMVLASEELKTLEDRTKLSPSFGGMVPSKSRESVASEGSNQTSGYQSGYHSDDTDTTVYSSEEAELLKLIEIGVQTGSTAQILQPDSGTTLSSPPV

SMILES: O=C(Nc1ccc(-c2ccc(=O)[nH]n2)cc1)Nc1cccc(Cl)c1
- inhibition of growth at 10 µM [3]: 64%
- inhibition of growth at 10 µM [4]: 68.4%
- inhibition of growth at 10 µM [5]: 72.9%
- inhibition of growth at 10 µM [6]: 62.2%
- MIC [7]: > 1020 µg/mL
- inhibition of growth at 10 µM [8]: 66.4%
- inhibition of growth at 10 µM [9]: 72.7%
- inhibition of growth at 10 µM [10]: 73.5%
- inhibition of growth at 10 µM [11]: 73.5%
- inhibition of growth at 10 µM [12]: 74.7%
- MIC [13]: > 1020 µg/mL
- inhibition of growth at 10 µM [14]: 68%
- MIC [15]: 256 µg/mL (≈ 751 µM)

SMILES: O=C1CCC(c2ccc(NC(=S)NC(=O)c3ccc(Br)cc3)cc2)=NN1
- MIC [7]: 512 µg/mL (≈ 1190 µM)
- MIC [13]: 256 µg/mL (≈ 594 µM)
- MIC [15]: 512 µg/mL (≈ 1190 µM)

SMILES: O=c1ccc(-c2ccc(NS(=O)(=O)c3ccc(Cl)c(Cl)c3)cc2)n[nH]1
- MIC [7]: 256 µg/mL (≈ 646 µM)
- MIC [13]: 1020 µg/mL (≈ 2580 µM)
- MIC [15]: 512 µg/mL (≈ 1290 µM)

SMILES: COc1cccc2c1C(=O)c1c(O)c3c(c(O)c1C2=O)C[C@@](O)(C(=O)CO)C[C@@H]3O[C@H]1C[C@H](N)[C@H](O)[C@H](C)O1 [DOXORUBICIN]
- fold change (FC) [16]: 3
- fold change (FC) [17]: 3
- Activity [18]: Active

More lines, now with the values ahead:

- MIC [1]: 0.3 µg/mL (≈ 0.76 µM)
SMILES: O=C(Nc1ccc2c(c1)OC(F)(F)O2)Nc1ccc(Cl)c(C(F)(F)F)c1

- IC50 [2]: 1.13 nM
- MIC [1]: 0.25 µg/mL (≈ 0.599 µM)
SMILES: O=C(Nc1ccc(Cl)c(C(F)(F)F)c1)Nc1ccc(Cl)c(C(F)(F)F)c1
